Rows were chosen to be rich in hits. Some 3.8% of all compounds tested hit in one or more screens of this group.
HSP90 inh = HSP90 inhibitors, primary screen, cell lysate, luminescence | Heat shock protein HSP 90 (rabbit reticulocyte lysate; luciferase refolding) | inhibition, % at 5.6 µM | AID 1789, 2009 | Rabbit reticulocyte lysate, luciferase refolding luminescence, 3 h | 290,000 compounds, 0.91% hits;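 active = inhibition above the screen-wide mean plus 3 SD, computed separately per campaign, cut at about 16% in these data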;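 note: 0% = DMSO wells and 100% = 60 µM geldanamycin wells; inhibitors lower the luminescence because luciferase stays unfolded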
HSF1 inhib = HSF1 inhibitors in luciferase reporter cells, primary screen, cell-based, NIH3T3, luminescence; NIH3T3-HGL HSE-luciferase, MG132-induced, luminescence 8 h; hits give low values; activity change, negative = inhibition, % at 7.5 µM (by protocol); 300,000 compounds, 0.77% hits;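 active = more than half of replicate wells show activity change below -50%, luminescence cut by over half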;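 note: luciferase reports HSF-1 transcriptional activity via heat shock element; 0% = median of DMSO wells and -100% = zero luminescence signal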
HSF1 activator = HSF-1 activators, primary screen, NIH3T3-HGL cells, MG132 stress, luminescence, single point; NIH3T3-HGL HSF-1 luciferase reporter, 8 h; 100% = twice DMSO control signal; activation, % at 9 µM; 300,000 compounds, 1.7% hits; AID 504408, 2011;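 active = mean replicate activation of at least 50% with a set share of replicates each reaching 50%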;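 note: 0% = median of the neutral control wells and 100% = twice that signal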
Lipid droplet = inhibitors of hepatocyte lipid droplet formation, primary screen, imaging, high-throughput imaging, BODIPY stain | AML12 mouse hepatocytes, oleate lipid droplets | inhibition, % at 6.5 µM | 240,000 compounds, 0.4% hits;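 active = lipid droplet intensity inhibited by at least 50%, with more than 500 cells counted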
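material = mouse AML12 hepatocyte cell line, fixed after treatment | also added = 100 µM oleic acid challenge | doses = compound at 6.5 µM only | schedule = overnight exposure | technique = Image-based BODIPY and DAPI two-channel analysis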
HCV NS3 hel inh = inhibitors of HCV NS3 helicase, primary screen, biochemical, Cy5 molecular beacon fluorescence; Hepatitis C virus NS3 helicase; NS3 helicase DNA unwinding; inhibition, % at 10.9 µM; 290,000 compounds, 0.56% hits;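 active = inhibition above the mean of all tested compounds plus 3 SD, set per campaign, cut at about 35% in these data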;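 note: 0% = DMSO wells and 100% = thioflavine S control wells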
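Measured by: Cy5 fluorescence, 0 and 60 min reads / Assay system: NS3 helicase fragment of HCV / Control set: low DMSO, high thioflavine S at 110 µM / Times: 1 h reaction at 25 °C, ATP-initiated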
HSP90 confirm = HSP90 inhibitors, confirmation, cell lysate, luminescence; shares compounds with HSP90 inh; rabbit reticulocyte lysate, luciferase refolding luminescence, 3 h; inhibition, % at 5.9 µM; 2,300 compounds, 64% hits; AID 1846, 2009; in the data active = inhibition above about 18%;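 note: 0% = vehicle wells and 100% = reference inhibitor wells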
luciferase ctr = firefly luciferase inhibitors, HSP90 counter-screen, confirmation, artefact control for HSP90 inhibitor project, biochemical, luminescence, triplicate; shares compounds with HSP90 inh; purified native firefly luciferase; inhibition, % at 5.9 µM; 2,300 compounds, 48% hits; AID 1847, 2009;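 active = inhibition above the mean inhibition of all tested sample wells plus 3 SD, cut at about 10% in these data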;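 note: 0% = DMSO with luciferase and 100% = wells lacking luciferase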
Target sequence (P08659 whole entry, looked up): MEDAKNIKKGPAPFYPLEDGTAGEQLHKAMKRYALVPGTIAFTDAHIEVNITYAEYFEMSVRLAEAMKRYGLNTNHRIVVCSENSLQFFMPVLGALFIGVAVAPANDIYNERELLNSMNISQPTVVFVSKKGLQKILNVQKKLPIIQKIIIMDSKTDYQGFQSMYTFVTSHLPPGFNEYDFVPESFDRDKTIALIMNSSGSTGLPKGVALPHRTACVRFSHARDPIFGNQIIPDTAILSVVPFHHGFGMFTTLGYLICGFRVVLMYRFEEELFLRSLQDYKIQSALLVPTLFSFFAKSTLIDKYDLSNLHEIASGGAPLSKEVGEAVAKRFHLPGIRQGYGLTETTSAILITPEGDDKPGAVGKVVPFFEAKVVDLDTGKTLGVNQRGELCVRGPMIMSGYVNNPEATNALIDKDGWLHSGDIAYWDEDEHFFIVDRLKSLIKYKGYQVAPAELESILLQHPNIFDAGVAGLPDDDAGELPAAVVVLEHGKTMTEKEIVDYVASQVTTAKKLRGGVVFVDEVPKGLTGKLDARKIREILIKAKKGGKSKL
Numbers without * were called inactive; / = not tested or not shown.

SMILES | HSP90 inh | HSF1 inhib | HSF1 activator | Lipid droplet | HCV NS3 hel inh | HSP90 confirm | luciferase ctr
CC1(C)CC(=O)C(C(=O)/C=C/c2ccco2)C(=O)C1 | -3.9 | 0.0 | 8.2 | 3.0 | 10.0 | / | /
Nn1cnnc1N/N=C\c1ccc(-c2ccccc2[N+](=O)[O-])o1 | 76.2* | 14.2 | 37.6 | -3.0 | -1.3 | -2.2 | -3.8
CSc1nc2cc(C)nn2c(-c2ccccc2Cl)c1C#N | 3.7 | -1.3 | 10.3 | 8.2 | -5.7 | / | /
Cc1cc(C)n(C(C)CNS(=O)(=O)c2ccc(C)c(C)c2)n1 (centres undefined) | -0.2 | -2.3 | 3.6 | -6.1 | 3.0 | / | /
COc1ccc(N2CCN(/C(=N\S(=O)(=O)c3ccccc3)Nc3nc(C)cc(C)n3)CC2)cc1 | 39.0* | -6.1 | 20.2 | -5.1 | 10.0 | -3.8 | -5.9
COc1ccc(CCNC(=O)Cc2cc(OC)c(OC)cc2Br)cc1OC | 34.3* | 1.2 | -5.0 | -11.2 | -5.5 | -3.0 | -3.7
CCCCN(c1nc2ccccc2nc1Cl)S(=O)(=O)c1ccc(C)cc1 | 1.6 | -11.5 | 0.9 | -6.9 | -7.3 | / | /
COc1cccc(/C=C2\SC(=O)NC2=O)c1OCc1ccc(C(=O)O)cc1 | 22.8* | 1.5 | 11.5 | 15.8 | 4.3 | -6.1 | -15.6
Cc1cc(C(=O)Cn2nc(C(=O)O)c3ccccc3c2=O)c(C)n1-c1ccccc1 | 25.1* | -38.4 | -50.9 | -0.9 | -6.6 | 61.5* | 30.6*
NCC(=O)CCC(=O)O | / | 2.2 | -8.1 | / | / | / | /
CCCn1c(CN2CCN(C(=O)OCC)CC2)nc2cc(NC(=O)C(C)C)ccc21 | 6.1 | -5.0 | -5.6 | -0.2 | -12.9 | / | /
CC(C)(O)C#Cc1ccc(CN2CCN(CCc3ccccc3)C(CCO)C2)s1 (centres undefined) | 5.6 | 3.5 | -10.4 | -5.0 | -0.5 | / | /
Cc1cc(C(=O)NCCc2ccc(Cl)cc2)c2ccccc2n1 | -3.3 | 16.8 | 9.1 | / | -5.9 | / | /
COc1cccc(NC(=O)c2cc3ccccc3cc2OC)c1 | -0.4 | 32.9 | 40.7 | -1.4 | -9.3 | / | /
N#Cc1nc(-c2cccc3ccccc23)oc1N1CCCCC1 | 21.2* | 20.4 | 26.1 | / | -0.9 | -0.4 | -12.2
CCN(CC)c1ccc(/C=N/Nc2nc3ccccc3[nH]2)c(O)c1 | 39.9* | 131.6 | 169.3* | 9.4 | 6.1 | 23.4* | -17.8
O=C(Nc1nccs1)c1cn2ccccc2n1 | 32.5* | / | / | 0.0 | 18.9 | 54.1* | 42.7*
N#CC(Cc1cccc(CC(C#N)(c2ccccc2)c2ccccc2)c1)(c1ccccc1)c1ccccc1 | 39.6* | -13.9 | -18.9 | -2.4 | 24.4 | 10.9 | -6.8
CCOc1ccc(C(=O)NCCc2ccccc2)cc1 | 22.9* | 0.8 | 24.1 | 5.9 | -4.5 | 66.1* | 54.6*
COc1ccc(CCNC(=O)CSc2ccc(-c3cccs3)nn2)cc1OC | -2.6 | -2.4 | 5.1 | 3.3 | 14.2 | / | /
Cc1ccc(C(=O)Nn2c(N)c(S(=O)(=O)c3ccc(C)cc3)c3nc4ccccc4nc32)cc1 | 5.7 | 2.8 | 8.7 | 17.0 | 6.1 | / | /
Cc1ccccc1Oc1nc2c(C)cccn2c(=O)c1/C=C(\C#N)C(=O)NC1CCS(=O)(=O)C1 (centres undefined) | 17.2* | 43.2 | 71.8* | -10.8 | -1.5 | 25.8* | -10.7
COc1ccc(-c2cc3c(=O)n(CC(=O)NCCCN4CCC(Cc5ccccc5)CC4)ncn3n2)cc1 | 55.3* | -35.2 | -33.7 | -88.5 | -82.3 | 59.5* | 6.8
COc1ccc(/C=C(/NC(=O)c2ccccc2)C(=O)N/N=C/c2sccc2C)cc1 | -0.5 | -7.5 | -1.7 | -3.2 | 7.4 | / | /
O=C(Nc1ccccc1C(=O)O)c1cc(S(=O)(=O)N2CCOCC2)c(Br)s1 | -0.3 | -0.9 | -6.3 | -0.4 | -1.3 | / | /
SMILES | HSP90 inh | HSF1 inhib | HSF1 activator | Lipid droplet | HCV NS3 hel inh | HSP90 confirm | luciferase ctr
COc1cc(/C=C(/Sc2nnc(-c3ccc(F)cc3)o2)C(=O)O)ccc1OC(F)F | -1.5 | -3.4 | 5.2 | 0.5 | 2.7 | / | /
CCN(C(=O)c1cccs1)C1CCS(=O)(=O)C1 (centres undefined) | / | 2.3 | 3.1 | / | / | / | /
CCN(CC)C(=O)CSc1nc2cc(S(=O)(=O)N3CCOCC3)ccc2n1CC | -4.5 | -0.9 | -7.1 | -7.4 | 1.1 | / | /
Cc1ccc2c(c1)sc1ncc(NC(=O)c3ccc(F)cc3)c(=O)n12 | 1.4 | 4.5 | 36.2 | 7.0 | -0.5 | / | /
Cc1ccc(C(=O)NCCCNC(=O)Cc2ccc(Cl)cc2)cn1 | / | -3.0 | -17.8 | / | / | / | /
Cn1c(CC(=O)Nc2ccc(F)cc2)c(Sc2ccccc2)c2ccccc21 | 0.6 | 9.8 | 9.4 | 13.8 | 0.6 | / | /
Cc1cc(C(=O)COC(=O)c2ccc3c(c2)OCO3)c(C)n1CC1CCCO1 (centres undefined) | 28.9* | -45.8 | -53.2 | 19.4 | -5.7 | 48.9* | 53.8*
CC(C)NC(=O)COc1coc(CN2CCN(c3ccccc3F)CC2)cc1=O | -2.9 | 0.8 | -2.1 | -1.6 | 8.8 | / | /
Cn1cccc1/C=C1\CCc2ccccc2C1=O | 39.2* | -16.9 | -7.6 | 21.5 | 2.8 | 64.4* | 66.9*
O=C(COC(=O)c1ccccc1[N+](=O)[O-])c1ccc(C2CCCCC2)cc1 | 50.6* | -31.3 | -26.2 | / | 6.9 | 63.1* | 79.3*
Cc1ccccc1-c1ccc(=O)n(CC(=O)Nc2ccc(N3CCOCC3)cc2)n1 | 43.2* | 13.5 | 25.3 | / | 1.4 | 0.1 | -5.1
Cc1cc(N2C(=O)C(O)=C(C(=O)c3cc4ccccc4o3)C2c2ccc([N+](=O)[O-])cc2)no1 (centres undefined) | -9.0 | -8.9 | -6.3 | 17.8 | 23.9 | / | /
O=[N+]([O-])c1ccc(Nc2ccccc2)c2nonc12 | -0.5 | -4.3 | -9.8 | -30.1 | 10.9 | / | /
c1ccc(-c2noc(-c3ccc4ccccc4c3)n2)nc1 | 78.3* | -78.0* | -82.3 | 18.6 | -7.6 | 96.7* | 91.5*
CCOc1ccc(NC(=O)CCC(=O)Nc2nnc(CC)s2)cc1 | 1.2 | -2.5 | 6.0 | -8.0 | -10.2 | / | /
O=C(O)c1ccc2nc(-c3ccccc3)sc2c1 | 94.6* | -57.9* | -57.1 | 1.4 | -20.7 | 95.0* | 78.8*
CCOc1ccc(/C=C2\CCc3ccccc3C2=O)cc1 | 35.4* | -31.6 | -39.5 | -0.8 | 9.5 | 44.1* | 73.3*
O=C(Nc1cccnc1Oc1ccc(Cl)cc1)c1cccc2ccccc12 | 1.3 | 5.7 | 21.8 | -0.9 | -6.6 | / | /
